Screening results deposited in PubChem by Johns Hopkins Ion Channel Center.
MrgX1 ag – agonists of human MrgX1 receptor, primary screen, HEK293 cells, Fluo-4 calcium flux | B-score at 10 µM | Fluo-4 calcium fluorescence, agonist mode; stronger effect = higher value | hit rate 0.44% among 310,000;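 active means calcium response B-score plate-corrected fluorescence ratio at least 3 library SD, with starting fluorescence B-score inside 5 SD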
Target sequence (Q96LB2 whole entry, looked up): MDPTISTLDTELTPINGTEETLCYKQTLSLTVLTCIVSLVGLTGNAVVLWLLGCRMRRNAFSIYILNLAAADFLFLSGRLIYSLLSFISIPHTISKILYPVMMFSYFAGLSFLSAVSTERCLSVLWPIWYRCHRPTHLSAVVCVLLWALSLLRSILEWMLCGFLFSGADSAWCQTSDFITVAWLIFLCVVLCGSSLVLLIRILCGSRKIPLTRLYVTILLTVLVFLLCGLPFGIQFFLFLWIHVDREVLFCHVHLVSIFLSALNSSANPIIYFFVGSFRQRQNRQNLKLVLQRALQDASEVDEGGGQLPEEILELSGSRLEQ
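System: HEK293 cells stably expressing human MrgX1 receptor; Dosing: test compound in the initial addition of three; Schedule: overnight plating, then 30 min 37 °C plus 30 min room-temperature dye loading; Detection: kinetic calcium dye fluorescence, Fluo-4 NW; Controls: per-plate positive and negative controls for Z′ factor.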
MrgX1 antag – antagonists of human MrgX1 receptor, primary screen, HEK293 cells, Fluo-4 calcium flux | hit rate 1.3% among 310,000 | B-score at 10 µM | BAM8-22 antagonism; stronger effect = lower value | Mas-related G-protein coupled receptor member X1 (Homo sapiens), Q96LB2;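 active means calcium-response B-score plate-corrected more than 3 library SD below zero, starting fluorescence within 5 deviations, no agonist response on first addition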;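 further: peak minus trough fluorescence over baseline after final BAM8-22 challenge near maximal dose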
MrgX1 PAM – positive allosteric modulators of MrgX1, primary screen, HEK293 cells, Fluo-4 calcium flux. B-score at 10 µM. AID 588675, 2011. FDSS; stronger effect = higher value. hit rate 0.63% among 310,000;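 active means plate-corrected calcium response at least 3 library SD above typical, normal starting fluorescence, not activating the receptor alone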;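 further: compound read alongside a low EC10 to EC30 dose of BAM8-22 agonist; peak minus trough fluorescence over baseline measured at the second addition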
RGS4 act – RGS4 potentiators or activators, primary screen, cell-based, HEK293 M3R inducible RGS4, calcium flux; carbachol calcium flux Fluo4; stronger effect = lower value; B-score at 10 µM; hit rate 0.92% among 310,000; AID 463111, 2010;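 active means B-score of the integrated calcium signal more than 4 SD below the library mean, with starting fluorescence not abnormally high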;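 further: negative B-score means reduced calcium response which marks RGS4 activation or potentiation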
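Test system: HEK293 cells with stable M3R and inducible RGS4; also added: carbachol at ECmax as muscarinic agonist stimulus; schedule: dye loading 30 min 37 °C, buffer rest 30 min RT; technique: kinetic calcium fluorescence imaging with Fluo4-AM dye, 2 µM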
RGS4 block – RGS4 inhibitors, primary screen, cell-based, HEK293 M3R inducible RGS4, calcium flux; hit rate 0.45% among 310,000; Fluo-4 calcium flux; stronger effect = higher value; triggered by carbachol at its EC20; B-score at 10 µM; AID 463165, 2010; Regulator of G-protein signaling 4 (Homo sapiens), P49798;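 active means B-score, a plate-corrected calcium signal, over three deviations above library mean, with baseline fluorescence within five deviations of library mean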;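 further: RGS4 expression induced by doxycycline in cells with stable M3 receptor; B-score is computed from the integrated fluorescence ratio over baseline after carbachol; higher B-score means a larger calcium signal and so more RGS4 inhibition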
Target sequence (P49798 whole entry, looked up): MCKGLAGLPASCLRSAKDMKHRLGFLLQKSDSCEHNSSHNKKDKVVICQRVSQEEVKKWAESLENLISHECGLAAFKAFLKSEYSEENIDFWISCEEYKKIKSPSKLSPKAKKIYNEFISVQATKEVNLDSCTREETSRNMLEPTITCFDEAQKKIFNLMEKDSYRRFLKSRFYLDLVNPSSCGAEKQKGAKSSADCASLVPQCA
Starred values were filed as active, the others as inactive; i = inactive; x = no result shown. Compounds with a hit are over-represented: about 3.5% of the library has one in this group of screens.

SMILES	MrgX1 ag	MrgX1 antag	MrgX1 PAM	RGS4 act	RGS4 block
CCN1C(=O)/C(=C\c2ccc(-c3cccc(C(=O)OC)c3)o2)SC1=Nc1ccc(C(=O)O)cc1	i	-6.5*	i	i	i
CCn1c(Cc2cccs2)nnc1SCC(=O)Nc1ccc(OC)c(OC)c1	i	-4.7*	i	i	i
CS(=O)(=O)N(CC(=O)N1CCN(Cc2ccccc2)CC1)c1ccccc1Br	i	i	i	i	i
CN(C)S(=O)(=O)Oc1cccc(C(=O)Nc2ccccc2Cl)c1	i	i	i	i	i
CC(=O)Nc1cccc(NC(=O)CSc2ncc(-c3ccc(Cl)cc3)n2Cc2ccco2)c1	i	i	i	-8.6*	i
COc1cc(/C=C/C(=O)c2ccc3c(c2)OCCO3)cc(Br)c1OCC(=O)N(C)C	i	-5.6*	i	i	i
CCC(C)Nc1nc(N)c([N+](=O)[O-])c(NCCO)n1 (configuration not stated)	i	i	17*	i	i
COC(=O)c1cc(NS(=O)(=O)c2ccc(Cl)c(N3C(=O)c4ccc(C(=O)O)cc4C3=O)c2)cc(C(=O)OC)c1	i	i	9.9*	i	i
COc1ccc(-c2noc(CCC(=O)NCCc3ccccc3)n2)cc1OC	i	i	i	i	i
CCOC(=O)c1ccc(N2Cc3ccccc3C2=N)cc1	i	i	i	-7.3*	i
CCOC(=O)C1CCCN(C(=O)/C(=C/c2ccco2)NC(=O)c2ccccc2)C1 (configuration not stated)	i	i	i	-7*	i
O=C(O)C(NS(=O)(=O)c1ccc(F)cc1)c1ccccc1 (configuration not stated)	i	i	i	i	i
N#C/C(=C(/O)COc1ccccc1)c1nc2ccccc2s1	i	i	i	i	i
C=CCSc1nnc(NC(=O)c2cn(CC)c3nc(C)ccc3c2=O)s1	i	i	i	i	i
Cc1ccc(SCC(=O)OCC(=O)N2CCN(C(=O)c3ccco3)CC2)c(C)c1	i	i	i	i	i
CNC(=O)c1ccccc1Nc1ccc(SC(F)F)cc1	i	i	i	i	i
CCn1c(-c2csc(-c3ccccc3)n2)n[nH]c1=S	i	i	i	i	i
OCCCCNCc1ccc(OCc2ccccc2Cl)cc1	i	i	i	-7*	i
CC1CC(N(C(=O)c2ccco2)c2ccccc2)c2ccccc2N1 (configuration not stated)	i	i	6.5*	i	i
CC1CN(C(=O)C2CC2)C(C)CN1C(=O)C1CC1 (configuration not stated)	i	i	i	i	i
CC1Nc2ncnc(N3CCc4ccccc4C3)c2N(Cc2ccc(Br)cc2)C1=O (configuration not stated)	i	i	i	-9*	i
Cc1cc(C)nc(SCC(=O)c2ccc([N+](=O)[O-])cc2)n1	i	-6.1*	i	i	i
O=C(Nc1nc(SCc2ccc(F)cc2)ns1)c1ccco1	i	i	i	i	8.2*
CCC1CCCCN1S(=O)(=O)c1ccc([N+](=O)[O-])cc1 (configuration not stated)	i	i	i	-7.4*	i
COc1cccc(N2CCN(c3ncnc4c3cnn4-c3ccc(C)cc3C)CC2)c1	i	i	i	-7*	i
SMILES	MrgX1 ag	MrgX1 antag	MrgX1 PAM	RGS4 act	RGS4 block
COc1ccc(OC)c(/C=C2\Oc3cc(OCC(=O)N4CCC[C@H]4C(=O)O)ccc3C2=O)c1	31*	i	i	i	i
CC(C)Oc1cccc(-c2cc(C(=O)N3CCN(c4ncccn4)CC3)c3ccccc3n2)c1	i	i	i	-7.4*	i
N/C(=N/O)c1ccccc1N1CCC(Cc2ccccc2)CC1	i	i	i	i	i
O=C(N/N=C/c1ccc(-n2ccnc2)cc1)c1cccs1	i	i	i	i	i
Cc1cccc(CN2CCCC(C(=O)Nc3ccc(-c4cscn4)cc3)C2)c1 (configuration not stated)	i	i	i	-7.3*	i
CC1(C)Cc2c(c(-c3ccco3)nc3sc4c(NCCCO)ncnc4c23)CO1	i	i	i	i	i
CC(C)NC(=O)Cn1cc(C(=O)COc2ccccc2)c2ccccc21	i	i	i	i	i
CC1=CN2C(=N)/C(=C\c3cn(CCCOc4ccccc4)c4ccccc34)C(=O)N=C2S1	i	i	i	i	i
C/C(=N\Nc1ccc(F)cc1F)c1ccc(Br)s1	i	i	i	i	i
O=C1CCCC(O)=C1N=Nc1ccc(C(=O)O)cc1	i	i	i	i	i
CCc1ccc(C(=O)OCC(=O)c2c(N)n(CC(C)C)c(=O)n(C)c2=O)cc1	i	i	i	i	i
CC1=[N+](C)N(c2ccccc2)C(=O)C1N=Cc1c(Cl)cccc1Cl (configuration not stated)	31*	i	i	i	i
O=C(CN(c1cccc(Cl)c1)S(=O)(=O)c1ccc(Cl)cc1)N1CCc2ccccc2C1	i	i	i	i	i
CCC1=NN(C(=O)c2ccc(Br)cc2)C(O)(c2ccccc2)C1 (configuration not stated)	30*	i	i	i	i
c1ccc(C[n+]2ccc3ccccc3c2)cc1	i	i	i	-7.9*	i
CC(=O)N1CCc2c(sc3c2c(=O)n(Cc2ccccc2)c(=O)n3CC(=O)NCC2CCCO2)C1 (configuration not stated)	i	i	i	i	i
O=S(=O)(Cc1ccccc1)N=Nc1c(O)[nH]c2ccc(Br)cc12	i	i	10*	i	i
COC(=O)C1(C(=O)OC)NOC2C(=O)N(c3ccccc3)C(=O)C21 (configuration not stated)	i	-5.7*	i	i	i
COc1ccc(N2C(=O)c3ccc(C(=O)Nc4ccccc4OC)cc3C2=O)cc1	i	i	i	i	i
O=S(Cc1cc(Sc2ccccc2)nc(-c2ccccc2)n1)c1ccccc1 (configuration not stated)	i	i	10*	i	i
COc1cc(C(C)=O)ccc1OC(=O)c1cc2cccc(OC)c2oc1=O	i	i	i	i	i
COc1ccc(OC)c(C(C(=O)NC2CCCCC2)N(Cc2ccco2)C(=O)c2ccccn2)c1 (configuration not stated)	i	i	i	i	i
